Source: PubChem
KCNK9 block – inhibitors of human KCNK9 two-pore domain potassium channel. Q9NPC2. HEK293 KCNK9, FluxOR thallium flux fluorescence; active compounds read low. B-score at 10 µM. 310,000 tested, 1.2% active;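 active = ratio B-score over 3 SD below the library mean, with starting fluorescence within 5 SD of its mean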;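 note: negative B-score means less thallium flux so channel inhibition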
KCNQ1 pot – potentiators or activators of human KCNQ1 potassium channel | AID 2648 | B-score at 10 µM | CHO-K1 KCNQ1, thallium flux FluxOR fluorescence; active compounds read high | 310,000 tested, 0.35% active | P51787;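 active = fluorescence ratio B-score, a plate-corrected score, at least three library SD, with initial intensity B-score within 5 SD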
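Assay system: CHO-K1 cells stably expressing KCNQ1; Medium: assay buffer with matched DMSO; Also added: K+/Tl+ depolarizing stimulus; Dosing: single dose; Timing: dye 90 min, compound 20 min, room temperature; Measured by: kinetic FluxOR thallium fluorescence, 10-s 1-Hz baseline, 110-s post-stimulus read; Read-out: peak-minus-minimum fluorescence over initial fluorescence, negative-control normalized, B-scored.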
KCNQ1 inh – inhibitors of human KCNQ1 potassium channel; P51787; CHO-K1 KCNQ1, FluxOR thallium flux fluorescence; active compounds read high; B-score at 10 µM; 310,000 tested, 1.3% active; AID 2642;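 active = compounds whose thallium flux B-score, printed positive for inhibition, exceeds three library SD while starting fluorescence stays within three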;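 note: channel opened by potassium depolarization with thallium stimulus after 20 min compound exposure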
KCNK3 inh – human KCNK3 channel inhibition, primary screen; O14649; CHO-KCNK3 thallium flux, FluxOR fluorescence; active compounds read low; B-score at 10 µM; 340,000 tested, 0.84% active; AID 602410;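 active = B-score under library mean minus 4 SD, starting fluorescence ratio at most library mean plus 5 SD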;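 note: more negative B-score means stronger inhibition of thallium flux through KCNK3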
Target sequence (O14649 whole entry, looked up): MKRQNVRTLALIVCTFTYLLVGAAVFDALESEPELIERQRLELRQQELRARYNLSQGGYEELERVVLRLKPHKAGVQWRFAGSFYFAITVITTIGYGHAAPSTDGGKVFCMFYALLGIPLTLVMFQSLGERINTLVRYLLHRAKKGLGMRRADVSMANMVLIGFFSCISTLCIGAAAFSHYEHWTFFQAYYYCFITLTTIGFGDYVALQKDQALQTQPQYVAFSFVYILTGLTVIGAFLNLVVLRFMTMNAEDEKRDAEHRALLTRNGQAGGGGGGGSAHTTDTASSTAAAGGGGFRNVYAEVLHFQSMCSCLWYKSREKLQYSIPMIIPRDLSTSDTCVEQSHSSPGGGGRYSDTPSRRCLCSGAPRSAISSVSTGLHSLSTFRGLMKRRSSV
hERG rescue – shields human hERG channel from block by proarrhythmic agents; Q12809; CHO-hERG, FluxOR thallium flux, dofetilide IC70 present; activation (rescue from dofetilide block), less the hit threshold, % at 10 µM; 310,000 tested, 0.51% active; AID 1511;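 active = activation above the mean of controls blocked by dofetilide plus 5 SD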;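 note: thallium influx through hERG after potassium depolarization seen as dye fluorescence rise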
KCNK9 block conf – confirmation of human KCNK9 potassium channel inhibitors; shares compounds with KCNK9 block; HEK293 KCNK9 cells, FluxOR thallium flux fluorescence; inhibition, % at 10 µM; 4,900 tested, 43% active; AID 492992;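 active = thallium signal inhibited by more than 5 SD of the compound-free buffer control wells, on both duplicate plates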;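 note: 0% = assay buffer control wells without compound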
Kir21 sel – selectivity of KCNK9 modulators against mouse Kir2.1 | shares compounds with KCNK9 block | Kir2.1 cells, FluxOR thallium flux fluorescence | inhibition, % at 10 µM | 4,900 tested, 4% active | AID 492993;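 active = thallium signal drop more than 5 SD beyond the mean of the no-compound control wells, seen in both duplicate plates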;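 note: signal is fluorescence rise after thallium addition divided by baseline fluorescence; plate controls were assay buffer only for no effect and full block by chlorpromazine control for full effect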
KCNK9 uninduced – second counter-screen for KCNK9 modulators: effect in non-induced cells. shares compounds with KCNK9 block. non-induced KCNK9-HEK293, FluxOR thallium flux. inhibition, % at 10 µM. 4,900 tested, 40% active;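 active = thallium signal drop beyond 5 SD of the untreated control mean, on both duplicate plates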;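 note: plate controls were buffer only IC0 wells for no effect and SID17386958 at its maximal inhibitory level for full effect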
* = called active by the depositor. This is a sample that favours compounds with a hit; in the whole collection about 3.1% have one here.

For O=C(C[C@H]1C(=O)N(Cc2ccccc2)C[C@@H]1Cc1ccccc1)Nc1ccccc1 the results were KCNK9 block inactive, KCNQ1 pot inactive, KCNQ1 inh inactive, KCNK3 inh inactive, hERG rescue -7, KCNK9 block conf inactive, Kir21 sel inactive and KCNK9 uninduced inactive.
For CCCCOc1cccc(C(=O)NC(=S)Nc2cccc(C(F)(F)F)c2)c1 the results were KCNK9 block inactive, KCNQ1 pot inactive, KCNQ1 inh inactive, KCNK3 inh inactive, hERG rescue -5, KCNK9 block conf inactive, Kir21 sel inactive and KCNK9 uninduced inactive.
`O=C(NCCN1C(=O)S/C(=C\c2ccc(OC(F)F)cc2)C1=O)C1=COCCO1` gave KCNK9 block inactive, KCNQ1 pot inactive, KCNQ1 inh inactive, KCNK3 inh inactive, hERG rescue -9, KCNK9 block conf inactive, Kir21 sel inactive and KCNK9 uninduced inactive.
`Cc1ccc2oc(C(=O)N(C)Cc3ccc(C)o3)c(C)c2c1` gave KCNK9 block inactive, KCNQ1 pot inactive, KCNQ1 inh inactive, KCNK3 inh inactive, hERG rescue -7, KCNK9 block conf inactive, Kir21 sel inactive and KCNK9 uninduced 25%*.
Screening Cc1cc(NS(=O)(=O)c2c(C)[nH]c(=O)[nH]c2=O)ccc1Br returned KCNK9 block inactive, KCNQ1 pot inactive, KCNQ1 inh inactive, KCNK3 inh inactive and hERG rescue -2.
`COC(=O)c1ccc(C(=O)OC)c(NC(=O)CN(C)Cc2ccccc2)c1` gave KCNK9 block -11*, KCNQ1 pot inactive, KCNQ1 inh inactive, KCNK3 inh inactive, hERG rescue -20, KCNK9 block conf 71%*, Kir21 sel inactive and KCNK9 uninduced 36%*.
`Cc1cccc(Cl)c1NC(=S)NCCc1ccccn1` gave KCNK9 block -8.2*, KCNQ1 pot inactive, KCNQ1 inh inactive, KCNK3 inh inactive, hERG rescue -5, KCNK9 block conf 44%*, Kir21 sel inactive and KCNK9 uninduced 28%*.
Screening O=C(COC(=O)CC1CCS(=O)(=O)C1)Nc1ccc(F)cc1 (stereo not given) returned KCNK3 inh inactive.
CCN(CC)C(=O)Oc1ccc2c(c1)O/C(=C\c1ccco1)C2=O was read as KCNK9 block inactive, KCNQ1 pot inactive, KCNQ1 inh inactive, KCNK3 inh inactive and hERG rescue -12.
Screening CN(c1ccc(OCc2ccc([N+](=O)[O-])cc2)cc1)S(=O)(=O)c1ccccc1 returned KCNK9 block -8.5*, KCNQ1 pot inactive, KCNQ1 inh inactive, KCNK3 inh inactive, hERG rescue -11, KCNK9 block conf inactive, Kir21 sel inactive and KCNK9 uninduced 29%*.
COC(=O)c1ccc(C2C(C#N)=C(N)Oc3cc(N)ccc32)cc1 (stereo not given) was read as KCNK9 block inactive, KCNQ1 pot inactive, KCNQ1 inh inactive, KCNK3 inh inactive and hERG rescue -3.
COc1cccc(OCC(=O)Nc2ccncc2)c1 was read as KCNK9 block inactive, KCNQ1 pot inactive, KCNQ1 inh inactive, KCNK3 inh inactive and hERG rescue -6.
`O=C(Nc1ccccc1-c1nnc(SCc2ccccc2)o1)c1ccccc1` gave KCNK9 block inactive, KCNQ1 pot inactive, KCNQ1 inh inactive, KCNK3 inh inactive, hERG rescue -17, KCNK9 block conf inactive, Kir21 sel inactive and KCNK9 uninduced inactive.
Screening O=C(Nc1ccc(Oc2ccccc2)nc1)C1CCN(Cc2cccc(F)c2)CC1 returned KCNK9 block inactive, KCNQ1 pot inactive, KCNQ1 inh inactive, KCNK3 inh inactive and hERG rescue -10.
COC(=O)c1ccc(C(=O)OC)c(NC(=O)CN(C)Cc2cccc(Cl)c2Cl)c1 was read as KCNK9 block -12*, KCNQ1 pot inactive, KCNQ1 inh inactive, KCNK3 inh inactive, hERG rescue -12, KCNK9 block conf 80%*, Kir21 sel inactive and KCNK9 uninduced 46%*.
For COc1ccccc1N1CCN(C(=O)CSc2nnc3c4ccccc4nc(Cc4ccccc4)n23)CC1 the results were KCNK9 block inactive, KCNQ1 pot inactive, KCNQ1 inh inactive and hERG rescue -12.
COc1ccc(C(=O)Nc2oc(-c3ccccc3)c(-c3ccccc3)c2C#N)cc1OC was read as KCNK9 block -9.2*, KCNQ1 pot inactive, KCNQ1 inh inactive, KCNK3 inh inactive, hERG rescue -11, KCNK9 block conf 49%*, Kir21 sel inactive and KCNK9 uninduced 38%*.
COc1ccc(-c2ccc(SCC(=O)c3ccccc3)nn2)cc1OC was read as KCNK9 block -11*, KCNQ1 pot inactive, KCNQ1 inh inactive, KCNK3 inh inactive, hERG rescue -17, KCNK9 block conf 60%*, Kir21 sel inactive and KCNK9 uninduced inactive.
`COc1ccccc1NC(=S)NC(=O)Cc1ccccc1` gave KCNK9 block inactive, KCNQ1 pot inactive, KCNQ1 inh inactive, KCNK3 inh inactive and hERG rescue -3.
CSc1ncc(C(=O)Nc2ccccc2C)c(C)n1 was read as KCNK9 block inactive, KCNQ1 pot inactive, KCNQ1 inh inactive, KCNK3 inh inactive and hERG rescue -4.
Cc1ccc(CSc2nc3ccsc3c(=O)n2Cc2ccccn2)cc1 was read as KCNK9 block -14*, KCNQ1 pot inactive, KCNQ1 inh inactive, KCNK3 inh inactive, hERG rescue -8, KCNK9 block conf 79%*, Kir21 sel inactive and KCNK9 uninduced 44%*.
`CCN(Cc1ccccc1)C(c1cccs1)c1nnnn1C1CCCCC1` (stereo not given) gave KCNK9 block -12*, KCNQ1 pot inactive, KCNQ1 inh inactive, KCNK3 inh inactive, hERG rescue -5, KCNK9 block conf 56%*, Kir21 sel inactive and KCNK9 uninduced 34%*.
Screening CCCCNC(=O)c1onc(CSc2ccc(C(C)C)cc2)c1C(=O)O returned KCNK9 block inactive, KCNQ1 pot inactive, KCNQ1 inh inactive, KCNK3 inh inactive, hERG rescue -13, KCNK9 block conf inactive, Kir21 sel inactive and KCNK9 uninduced inactive.
